System: MS2 coat protein
Assay: apparent Kd, MS2 coat protein; higher = weaker binding; RNA-MaP array; FMN 200 µM where present
How it was run: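 Stalled E. coli RNA polymerase transcribed each design on Illumina sequencing-chip clusters. The clusters were titrated with SNAP-549-labelled MS2 coat protein, starting at 0.7 or 1.5 nM and doubling up to 3 µM, first without ligand and then with constant ligand, in 100 mM Tris-HCl pH 7.5, 80 mM KCl, 4 mM MgCl2, BSA, DTT, yeast tRNA and Tween-20. Green signal was normalised to red-channel RNA signal and to the control-cluster median Fmax. The apparent Kd is the median of filtered binding-curve fits made for each cluster.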

[1] = designed as: ON switch for flavin mononucleotide, no ligand
[2] = ligand present: flavin mononucleotide, designed as: ON switch for flavin mononucleotide
[3] = designed as: OFF switch for flavin mononucleotide, no ligand
[4] = ligand present: flavin mononucleotide, designed as: OFF switch for flavin mononucleotide

| Sequence | apparent Kd [1] [nM] | apparent Kd [2] [nM] | apparent Kd [3] [nM] | apparent Kd [4] [nM] |
| --- | --- | --- | --- | --- |
| UUGGACGUCGUAGGAUAUGUAGGAUAUCCCUACAUGAGGAUCACCCAUGUUGACAUGGAAGAAGGACAGAAGGACGAUGUCCAU | 105 | 11.8 |  |  |
| GGUCAGGGUGUGAGGAUAUUUACCUAUCACAGUGUGAAGAAGGCACAUGAGGAUCACCCAUGUUAACUGCGGGC |  |  | 51.7 | 76.7 |
| CACGAUGAUGUAGGAUAUAUGCUGGAAUACAGCAUAGAAGGACAUGAGGAUCACCCAUGUUAAGUGCCUCCAAGUAACAUCGUG |  |  | 15.4 | 22.4 |
| AUCAGCUCGUCAGGAUAUGCAUCACUGCUUCGGCAGUGUGGUAAGAUCACAUGAGGAUCACCCAUGUAGAAGGGACGAGCUGAU |  |  | 9.83 | 69.4 |
| UCAUGGUAGCAGGAUAUGCUAUUUAUUUUUUAUGCAGAAGGGCUUACAUGAGGAUCACCCAUGUGUUAGGUUUA |  |  | 113 | 25.2 |
| CCAUGUUAGCAGGAUAUGCAAUAAAUCUUUUAAGCAGAAGGGCUUACAUGAGGAUCACCCAUGUAUAAAGUCAA |  |  | 19.8 | 45.6 |
| ACGGAACAUGAGGAUCACCCAUGUAUCUGAGAUAAGCUCUCGCAGGAUAUUCAGAGAAGCCUAUCGGAGAAGGGUGACAGCAAA | 25.3 | 15.5 |  |  |
| GAAACGCUUGACAUGAGGAUCACCCAUGUUAGAUUGUUAUGUCAGGAUAUAGUCUAGAAACUAGACUAGAAGGGAUAUGUUUCU | 438 | 107 |  |  |
| AGUAAGAUGCAGAAGGUGUCAGCUAGAGCUACGACAUGAGGAUCACCCAUGUACUAGAAACAGUACAAGGAUAUGCAUCUUACA | 80.2 | 8.27 |  |  |
| GUAGCAUAAUCAGGAUAUUCAGAGAAUAGAUAGACAUGAGGAUCACCCAUGUGGCGAAAGCCUAGGGAGAAGGGAUAAUGCUAC | 190 | 32.5 |  |  |
| CUGUGACGGUGCGCAAGUGGACGGAGAAGGCAGACAUGAGGAUCACCCAUGUGAGCCUGCUAUUCUGAGGAUAUCCGUUCGUAC |  |  | 27 | 132 |
| AAUAGCUAAGGAUAUACAUGAGGAUCACCCAUGUAAAACACUACUUGGAACCGCCUCGGUAGAAGGUAGAAAAU |  |  |  | 22.3 |
| GCACUGGCAGGAUAUACAUGAGGAUCACCCAUGUGAUCCCUUAAGUACAAAAGUACAAGUAGAAGGGCCUGUGC |  |  | 771 | 188 |
| CAGACCGGCGUAGGAUAUGUCGACAUGAGGAUCACCCAUGUAAACCUUGUCUGGUCCGGUGUGUGACAGAAGGAUGUCGGCCAU |  |  | 14.6 | 27.9 |
| GGAUCGUAUGUGAGGAUAUACCACUGGAUACAGUGGUAGAAGGCACAUGAGGAUCACCCAUGUCCUAUCGAUCC |  |  | 146 | 196 |
| UUUUAACAUGAGGAUCACCCAUGUGAGGAUAUCGAAAUUUAUAUUAAUAUUAUUAUAACGAGAAGGCACAUUUU |  |  | 66.5 | 82.9 |
| AACGAGGCAGGAUAUACAUGAGGAUCACCCAUGUGCUUGCAUGGCGUGGGAAGUCAUCGUAGAAGGGCCAUGCC |  |  | 154 | 74.2 |
| UGUACUCAAAGAGUACCAAUACGAACAUGAGGAUCACCCAUGUAGGAUAUGCUACUCAAAGAGUAGCAGAAGGACAUGUGCCUA |  |  | 19 | 76.3 |
| UUUUAACAUGAGGAUCACCCAUGUGAGGAUAUCGAAAUUUAUAUUUAUAUUUAUAUAACGAGAAGGCACAUUUU |  |  | 72.4 | 87.6 |
| CCGGAUAUGCAGGAUAUCGUAUCGGAAACGAUACGAGAAGGGUAUACAUGAGGAUCACCCAUGUGUCCUACCGG |  |  | 23 | 33.1 |
| AAUAUAAAGAGCUGGCUCAAUUUAACAUGAGGAUCACCCAUGUAGGAUAUCAGCACGAUAAGUGCUGAGAAGGACAUCCAGCUC |  |  | 16.7 | 36 |
| AAAACGCAAGGAUAUACAUGAGGAUCACCCAUGUAGACAAUAUAAAGGGUCUCACCAUGUAGAAGGUGCUACCC |  |  | 21.3 | 16.5 |
| GGUCCAUCAUGAGGAUAUGGCACCUUAUUGGUGCCAGAAGGCAUGUCUUUAGACAUGAGGAUCACCCAUGUAAUAAAUUGGACC | 1150 | 76.5 |  |  |
| AAUUUACAGGGAGGAUAUACAUGAGGAUCACCCAUGUAAUCAUAUGAUAUUUUUUUUGUAUGAGUGUAGAAGGCCCAAAUAACA |  |  | 9.27 | 11.4 |

| Sequence | apparent Kd [1] [nM] | apparent Kd [2] [nM] | apparent Kd [3] [nM] | apparent Kd [4] [nM] |
| --- | --- | --- | --- | --- |
| AAGUCAGCAGGAUAUGCGAUGGUGUACUAGGUAGUUUGCCCACAUGAGGAUCACCCAUGUAGAAGGGCUGGCUA |  |  | 14.7 | 21.4 |
| AAGCACAGAGGAUAUACAUGGGUGAUAAAAAUCAUGUAAAAACAUGAGGAUCACCCAUGUAGAAGGCUGUGCAA |  |  | 22 | 23.1 |
| AGUCGGAGCAGAGGAUAUUACAUGAGGAUCACCCAUGUAUGAACCAAUAGCUGGAAACAGCAAUGUAAGAAGGCUGCUCCGACA |  |  | 37.6 | 426 |
| CUGGACGUCGUAGGAUAUGUAGGAUAUUCCUACAUGAGGAUCACCCAUGUUGACAUGGAAGAAGGACAGAAGGACGAUGUCCAU | 229 | 4.55 |  |  |
| CAUAUACAGGGAGGAUAUAACAUGAGGAUCACCCAUGUGCAAUCCUCAAUGUUAGAAGGCCCAAUAGAAUCGCAAAAGGCAUCC |  |  | 8.51 | 4.96 |
| GCUGCAUAGGCAGGAUAUGCAAAAGCAGAUGCAAAGCAUUUGUAAAACACAUGAGGAUCACCCAUGUAGAAGGGCCUGUGCAGU |  |  | 21.8 | 21.5 |
| GGAGCCGGCACUGAGGAUAUUCAUAUUAAAACAUGAGGAUCACCCAUGUAGGCCAGAAGGCCUUGGGAGAAGGCAGGUCGGCUCG | 423 | 27.9 |  |  |
| AAAGCAACAUGAGGAUCACCCAUGUAGGAUAUCGCUAUUGUAAUCAUGAAACAUGAUUACAAUAGCGAGAAGGACAUAUGCAAA |  |  | 11.3 | 12.9 |
| CAGUGCUGUUGAGAGGAUAUGCGGCGACGGACAUGAGGAUCACCCAUGUUAGCGACAGCGUUGCGGCAGAAGGCUCUGCCCGCUG | 21 | 13.7 |  |  |
| UUAUGCUGAGAGAAGGUUCAAACUACAUAUUGCAUACAUGAGGAUCACCCAUGUUGGUGAAUAAGAAAGGAUAUUUUACUGUAU |  |  | 86.6 | 63.1 |
| AUCCGGCGUGUAGGAUAUGGAUCCGAUUAGGAUCCAGAAGGACAUGAGGAUCACCCAUGUACAUGUAAACAGUCAUCACCGGAA |  |  | 10.2 | 49.4 |
| GGUGCGAUGUAGAAGGCAGAUCUGAUUCAGAUCUGAGGAUAUACAUGAGGAUCACCCAUGUAAAGGCACCGCACGAGAGUGCAA |  |  | 7.12 | 11.3 |
| AAGGAGUGAGGAUAUGCGCGGGCACGCUCUAAAUAAGAAAGACAUGAGGAUCACCCAUGUAGAAGGCACAAUAA |  |  | 19.9 | 32.5 |
| AGUUAAUAUCGAGGAUAUAAGUCUAAGACAUGAGGAUCACCCAUGUAUGUCUUAGAAGGCGAUAUUAACAGCAUGUUACAUGCA | 53.2 | 9.67 |  |  |
| UGUCGGAGCAGAGGAUAUACAUGAGGAUCACCCAUGUAAUAAAGUGAAGCCUGGACACAGGCAAUGUAGAAGGCUGCUCCGACA |  |  | 12.7 | 87.9 |
| UCGAGUGGUUAGGAUAUCAUUGGUGCAUAUCAUUGAGAAGGAACUACAUGAGGAUCACCCAUGUGGCAGUGAUA |  |  | 28.2 | 126 |
| CGUGCUUAUGUAGGAUAUGGUUAUCUAUGUCUAGUUACUAGACAUAGAUAACCAGAAGGACAUGAGGAUCACCCAUGUAGCACG |  |  | 14.6 | 25.8 |
| UGUUGUAUUACAGGAUAUCUAUUAUUUUUAUAUAGAGAAGGGUAUUCACAUGAGGAUCACCCAUGUAUAUACGAGGAAGUUGUG | 37.2 | 40.8 |  |  |
| AUUCAGUCAGGAUAUCGUUAAUUUAAUUGUUUGUUUUAGUUCGAGAAGGGACAUGAGGAUCACCCAUGUACUUA |  |  | 25.9 | 27.3 |
| UUUAGUUCAGGAUAUGUAGAUUUUAACAUGAGGAUCACCCAUGUAGAUCCUGAAUUAACUACAGAAGGGAACAUUU |  |  | 19.8 | 88.6 |
| UGGUAACAUGAGGAUCACCCAUGUCAGGAUAUCAGUAAGAAUAGAUUAGAGUAGAAGAUGAGAAGGGACUAUAU |  |  | 31.9 | 29.5 |
| UAAGAGUGAGGAUAUACGUCGCUGGACCGGAUGGACGCAUGACAUGAGGAUCACCCAUGUAGAAGGCACAAAAC |  |  | 20.2 | 25.5 |
| GGUGUCGCAUGAGGAUAUGGUCAGCUUUGCUGACCAGAAGGCAUGUCGAUAGACAUGAGGAUCACCCAUGUAGUAAAGACACCA | 990 | 72.7 |  |  |
| CACAGGGAUUCAGGAUAUAUUAGCCGAGGCCGCGUAGAAGGGAAAUCCUGACAUGAGGAUCACCCAUGUCGACCCGCCUUCCAC | 24.2 | 25.3 |  |  |

Source: the EternaBench riboswitch data
